Data from ChEMBL document CHEMBL1157674, “Nanomolar affinity, iminosugar-based chemical probes for specific labeling of lysosomal glucocerebrosidase” (Bioorg Med Chem, 2010).
Active and inactive are the calls of the source. The rule behind the calls is not given here.

How the values were obtained:
[1] = system: Prunus dulcis; experiment: Binding affinity to almond beta-glucosidase expressed in Escherichia coli BL21 (DE3) at 100 uM by fluorescence assay
Outline: (§1)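 E. coli BL21(DE3) lysate (1 mg/mL protein by BCA) spiked with varying amounts of almond β-glucosidase. Probe added as 4 or 10 µL of a 1 mM stock in 100 µL, in HEPES/NaCl pH 7.4. Photolabeling at 366 nm, 30 min, 4 °C, then fluorescein-N3 click. SDS–PAGE with fluorescence scan and silver stain.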

[2] = Displacement of PNPG from almond beta-glucosidase by UV spectroscopy; parameters: species or system Prunus dulcis
Outline: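 Almond β-glucosidase with p-nitrophenyl β-D-glucopyranoside (0.2–5 mM) in 0.1 M acetate buffer pH 5.0, 150 µL wells. After 15 min at 37 °C, p-nitrophenol read at 405 nm. Ki derived by varying both inhibitor and substrate concentrations.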

[3] = system: Prunus dulcis; experiment: Binding affinity to almond beta-glucosidase at 40 uM after 30 mins by fluorescence assay
Outline: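 Almond β-glucosidase from a 1 mg/mL stock, with probe added from a 1 mM stock in 5% DMSO/water, in 50 mM HEPES, 150 mM NaCl, pH 7.4. UV irradiation at 366 nm for 30 min at 4 °C; a non-irradiated control was kept dark. Then CuSO4/TCEP click with fluorescein-N3 for 1 h at rt. SDS–PAGE, fluorescence scan, then silver stain.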

[4] = system: Prunus dulcis; experiment: Binding affinity to almond beta-glucosidase expressed in Escherichia coli BL21 (DE3) at 40 uM by fluorescence assay; outline: as §1
[5] = target: T1, Lysosomal acid glucosylceramidase (Homo sapiens) (UniProt P04062); experiment: Binding affinity to human GBA at 10 uM by fluorescence assay
T1 sequence (whole entry): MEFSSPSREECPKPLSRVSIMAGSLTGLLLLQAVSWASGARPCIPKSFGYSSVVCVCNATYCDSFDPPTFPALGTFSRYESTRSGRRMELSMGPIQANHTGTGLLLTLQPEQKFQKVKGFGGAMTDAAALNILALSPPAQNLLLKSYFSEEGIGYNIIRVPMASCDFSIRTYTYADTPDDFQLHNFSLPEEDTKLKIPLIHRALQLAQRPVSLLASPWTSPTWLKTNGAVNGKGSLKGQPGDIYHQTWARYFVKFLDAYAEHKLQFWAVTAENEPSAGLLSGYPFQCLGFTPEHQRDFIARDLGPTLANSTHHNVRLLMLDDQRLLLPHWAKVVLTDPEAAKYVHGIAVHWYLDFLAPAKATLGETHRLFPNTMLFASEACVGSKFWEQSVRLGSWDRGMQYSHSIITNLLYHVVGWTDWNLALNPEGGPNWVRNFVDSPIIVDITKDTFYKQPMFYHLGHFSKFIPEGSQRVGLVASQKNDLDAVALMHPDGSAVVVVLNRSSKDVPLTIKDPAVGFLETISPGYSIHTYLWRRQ
Outline: (§2)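 Ceredase (human placental GBA) photolabeled in 50 µL with probe at 10, 5, 3, 1, 0.5 or 0.1 µM in 50 mM HEPES pH 6.1. UV 366 nm, 30 min, 4 °C. Then CuSO4/TCEP click with fluorescein-N3 for 16 h at 4 °C, denaturation at 95 °C, SDS–PAGE and fluorescence scanning.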

[6] = target: T1, Lysosomal acid glucosylceramidase (Homo sapiens); experiment: Binding affinity to human GBA at 0.1 uM by fluorescence assay; outline: as §2
[7] = target: T1, Lysosomal acid glucosylceramidase (Homo sapiens); experiment: Displacement of deoxynojirimycin from human GBA at 5 uM by fluorescence assay
Outline: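 Competition labeling: Ceredase with probe plus 0, 0.5, 5 or 25 µL of 1 mM deoxynojirimycin stock in 50 µL, 50 mM HEPES pH 6.1. UV irradiation at 366 nm for 30 min at 4 °C, then fluorescein-N3 click and SDS–PAGE fluorescence read-out.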

[8] = target: T2, Lysosomal acid glucosylceramidase (Homo sapiens, UniProt P04062); experiment: Displacement of 4-methylumbelliferyl from human GBA by fluorimetry
T2 sequence (P04062 whole entry): T1 sequence (whole entry)

[9] = target: T3, Beta-glucosidase (Homo sapiens, UniProt Q9HCG7); experiment: Displacement of 4-methylumbelliferyl from non-lysosomal GBA2 by fluorimetry
T3 sequence (Q9HCG7 whole entry): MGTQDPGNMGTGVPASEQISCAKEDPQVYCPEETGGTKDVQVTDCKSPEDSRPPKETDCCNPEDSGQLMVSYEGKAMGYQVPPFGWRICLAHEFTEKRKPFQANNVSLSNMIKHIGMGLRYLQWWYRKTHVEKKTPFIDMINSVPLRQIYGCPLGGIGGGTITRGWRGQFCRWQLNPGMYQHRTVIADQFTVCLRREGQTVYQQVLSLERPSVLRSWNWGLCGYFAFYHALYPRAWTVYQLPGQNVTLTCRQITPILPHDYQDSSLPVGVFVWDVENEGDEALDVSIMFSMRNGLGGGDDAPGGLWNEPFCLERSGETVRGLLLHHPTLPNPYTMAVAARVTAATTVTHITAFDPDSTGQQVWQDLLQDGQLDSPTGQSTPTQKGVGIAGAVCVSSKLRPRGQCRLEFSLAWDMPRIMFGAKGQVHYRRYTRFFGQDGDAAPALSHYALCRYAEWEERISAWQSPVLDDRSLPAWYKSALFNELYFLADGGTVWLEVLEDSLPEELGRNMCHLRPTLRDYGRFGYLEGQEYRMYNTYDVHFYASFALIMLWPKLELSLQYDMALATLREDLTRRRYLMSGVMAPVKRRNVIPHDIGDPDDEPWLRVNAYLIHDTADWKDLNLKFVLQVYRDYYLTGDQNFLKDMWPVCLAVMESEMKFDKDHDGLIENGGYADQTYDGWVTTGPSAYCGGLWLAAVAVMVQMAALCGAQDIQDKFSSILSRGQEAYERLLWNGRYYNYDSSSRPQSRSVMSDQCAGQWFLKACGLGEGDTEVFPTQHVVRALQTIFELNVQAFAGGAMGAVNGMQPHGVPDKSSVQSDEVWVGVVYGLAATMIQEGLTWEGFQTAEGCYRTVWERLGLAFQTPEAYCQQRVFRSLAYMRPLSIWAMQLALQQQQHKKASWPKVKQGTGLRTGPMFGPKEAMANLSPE

[10] = target: T1, Lysosomal acid glucosylceramidase (Homo sapiens); experiment: Binding affinity to human GBA at 0.1 to 10 uM by fluorescence assay; outline: as §2
[11] = Inhibition of Agrobacterium sp. beta-glucosidase
[12] = target: T1, Lysosomal acid glucosylceramidase (Homo sapiens); experiment: Binding affinity to GBA in human HeLa cell extract at 3 uM by fluorescence assay; assay type: cell-free
Outline: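 300 ng Ceredase with increasing HeLa cell lysate (0.5 mg/mL stock; 0–40 µL) in 50 mM HEPES pH 6.1 with probe. UV 366 nm, 30 min, 4 °C. Then fluorescein-N3 click, SDS–PAGE, fluorescence scan and silver stain. Lysate prepared from 2.5×10^5 PBS-washed cells by detergent extraction; protein measured by BCA.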

SMILES	Activity [1]	Ki [2]	Activity [5]	Activity [6]	Activity [7]	IC50 [8]	IC50 [9]	other results
C#CCOc1ccc(C(=O)CCC(=O)NCCCN2C[C@H](O)[C@@H](O)[C@H](O)[C@H]2CO)cc1		6400 nM			Active	1650 nM	75 nM	Activity [10]: inactive
CN(C)c1cccc2c(S(=O)(=O)NC[C@H]3N[C@H](CO)[C@@H](O)[C@@H]3O)cccc12								Ki [11]: 2 nM
OC[C@H]1NC[C@H](O)[C@@H](O)[C@@H]1O [DUVOGLUSTAT]		167000 nM						

More lines, main results first:

Activity [1]	Ki [2]	Activity [5]	Activity [6]	Activity [7]	IC50 [8]	IC50 [9]	SMILES	other results
Active							C#CCOc1ccc(C(=O)c2ccc(O)cc2)cc1	
Active	588000 nM	Active	inactive	Active			C#CCOc1ccc(C(=O)c2ccc(O[C@@H]3O[C@H](CO)[C@@H](O)[C@H](O)[C@H]3O)cc2)cc1	Activity [3]: Active; Activity [4]: Active
	1300 nM	Active	inactive	Active	350 nM	20 nM	C#CCOc1ccc(C(=O)c2ccc(C(=O)NCCCN3C[C@H](O)[C@@H](O)[C@H](O)[C@H]3CO)cc2)cc1	Activity [12]: Active
